Laboratory results: ChEMBL document CHEMBL4689842, “EUbOPEN Chemogenomics Library wave 1” (2021)
Values joined by “and” are separate entries in the source; they are usually repeats but may differ in a detail not shown here. Equal values may be shown once.

System: U2OS
Experiment: Multiplex assay against U2OS
Type: toxicity, cell-based
Settings: human
How it was run: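 Four dyes were applied at seeding to live cells: Hoechst33342, BioTracker Green Microtubule Cytoskeleton Dye, MitoTracker Red and Annexin V Alexa Fluor 680. Imaging after compound addition used a CQ1 microscope at 37°C and 5% CO2. CellPathfinder machine-learning gating then sorted cells into Hoechst high-intensity objects or normal cells, normal cells into healthy, pyknosed or fragmented nuclei, and pyknosed cells into mitotic or apoptotic, with tubulin, mitochondrial-mass and membrane-permeability phenotypes given as per cents of healthy-nucleus cells.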

[1] = 12 h, 1 µM, compound concentration 1 uM, replicate 1
[2] = 12 h, 1 µM, compound concentration 1 uM, replicate 2
[3] = 12 h, 10 µM, compound concentration 10 uM, replicate 1
[4] = 12 h, 10 µM, compound concentration 10 uM, replicate 2
[5] = 24 h, 1 µM, compound concentration 1 uM, replicate 1
[6] = 24 h, 1 µM, compound concentration 1 uM, replicate 2
[7] = 24 h, 10 µM, compound concentration 10 uM, replicate 1
[8] = 24 h, 10 µM, compound concentration 10 uM, replicate 2
[9] = 48 h, 1 µM, compound concentration 1 uM, replicate 1
[10] = 48 h, 1 µM, compound concentration 1 uM, replicate 2
[11] = 48 h, 10 µM, compound concentration 10 uM, replicate 1
[12] = 48 h, 10 µM, compound concentration 10 uM, replicate 2

With `CN(C)CC#Cc1ccc(OCCCc2sc(N3CCc4cccc(C(=O)Nc5nc6ccccc6s5)c4C3)nc2C(=O)O)c(F)c1` [A-1155463] the “Population Apoptotic (%)” value [1] was 63%, the “Population Fragmented Nuclei (%)” value [1] was 13% and the “Population Healthy Nuclei (%)” value [1] was 65%. For the same molecule, the “Population Hoechst High Intensity Objects (%)” value [1] was 12%, the “Population Membrane Permeable-Phenotype (%)” value [1] was 14% and the “Population Mitochondria Different-Phenotype (%)” value [1] was 14%. The “Population Mitotic Cells (%)” value [1] was 36%, the “Population Normal (%)” value [1] was 87% and the “Population Pyknosed Nuclei (%)” value [1] was 21%. The “Population Tubulin-Different-Phenotype (%)” value [1] was 11%, the “Total Cell Count” value [1] was 175 and the “Population Apoptotic (%)” value [2] was 66%. The “Population Fragmented Nuclei (%)” value [2] was 39%, the “Population Healthy Nuclei (%)” value [2] was 53% and the “Population Hoechst High Intensity Objects (%)” value [2] was 4%. For the same molecule, the “Population Membrane Permeable-Phenotype (%)” value [2] was 13%, the “Population Mitochondria Different-Phenotype (%)” value [2] was 31% and the “Population Mitotic Cells (%)” value [2] was 33%. The “Population Normal (%)” value [2] was 95%, the “Population Pyknosed Nuclei (%)” value [2] was 7% and the “Population Tubulin-Different-Phenotype (%)” value [2] was 27%. For the same molecule, the “Total Cell Count” value [2] was 86, the “Population Apoptotic (%)” value [3] was 61% and the “Population Fragmented Nuclei (%)” value [3] was 25%. The “Population Healthy Nuclei (%)” value [3] was 55%, the “Population Hoechst High Intensity Objects (%)” value [3] was 6% and the “Population Membrane Permeable-Phenotype (%)” value [3] was 8%. The “Population Mitochondria Different-Phenotype (%)” value [3] was 15%, the “Population Mitotic Cells (%)” value [3] was 38% and the “Population Normal (%)” value [3] was 93%. For the same molecule, the “Population Pyknosed Nuclei (%)” value [3] was 19%, the “Population Tubulin-Different-Phenotype (%)” value [3] was 13% and the “Total Cell Count” value [3] was 189. The “Population Apoptotic (%)” value [4] was 86%, the “Population Fragmented Nuclei (%)” value [4] was 33% and the “Population Healthy Nuclei (%)” value [4] was 42%. The “Population Hoechst High Intensity Objects (%)” value [4] was 5%, the “Population Membrane Permeable-Phenotype (%)” value [4] was 24% and the “Population Mitochondria Different-Phenotype (%)” value [4] was 16%. The “Population Mitotic Cells (%)” value [4] was 13%, the “Population Normal (%)” value [4] was 94% and the “Population Pyknosed Nuclei (%)” value [4] was 23%. For the same molecule, the “Population Tubulin-Different-Phenotype (%)” value [4] was 25%, the “Total Cell Count” value [4] was 133 and the “Population Apoptotic (%)” value [5] was 47%. The “Population Fragmented Nuclei (%)” value [5] was 19%, the “Population Healthy Nuclei (%)” value [5] was 58% and the “Population Hoechst High Intensity Objects (%)” value [5] was 5%. The “Population Membrane Permeable-Phenotype (%)” value [5] was 11%, the “Population Mitochondria Different-Phenotype (%)” value [5] was 15% and the “Population Mitotic Cells (%)” value [5] was 52%. For the same molecule, the “Population Normal (%)” value [5] was 94%, the “Population Pyknosed Nuclei (%)” value [5] was 21% and the “Population Tubulin-Different-Phenotype (%)” value [5] was 6%. For the same molecule, the “Total Cell Count” value [5] was 222, the “Population Apoptotic (%)” value [6] was 50% and the “Population Fragmented Nuclei (%)” value [6] was 36%. For the same molecule, the “Population Healthy Nuclei (%)” value [6] was 54%, the “Population Hoechst High Intensity Objects (%)” value [6] was 7% and the “Population Membrane Permeable-Phenotype (%)” value [6] was 13%. For the same molecule, the “Population Mitochondria Different-Phenotype (%)” value [6] was 32%, the “Population Mitotic Cells (%)” value [6] was 50% and the “Population Normal (%)” value [6] was 92%. The “Population Pyknosed Nuclei (%)” value [6] was 9%, the “Population Tubulin-Different-Phenotype (%)” value [6] was 28% and the “Total Cell Count” value [6] was 92. The “Population Apoptotic (%)” value [7] was 58%, the “Population Fragmented Nuclei (%)” value [7] was 20% and the “Population Healthy Nuclei (%)” value [7] was 51%. For the same molecule, the “Population Hoechst High Intensity Objects (%)” value [7] was 5%, the “Population Membrane Permeable-Phenotype (%)” value [7] was 13% and the “Population Mitochondria Different-Phenotype (%)” value [7] was 23%. For the same molecule, the “Population Mitotic Cells (%)” value [7] was 41%, the “Population Normal (%)” value [7] was 94% and the “Population Pyknosed Nuclei (%)” value [7] was 27%. For the same molecule, the “Population Tubulin-Different-Phenotype (%)” value [7] was 12%, the “Total Cell Count” value [7] was 194 and the “Population Apoptotic (%)” value [8] was 81%. For the same molecule, the “Population Fragmented Nuclei (%)” value [8] was 32%, the “Population Healthy Nuclei (%)” value [8] was 45% and the “Population Hoechst High Intensity Objects (%)” value [8] was 10%. For the same molecule, the “Population Membrane Permeable-Phenotype (%)” value [8] was 20%, the “Population Mitochondria Different-Phenotype (%)” value [8] was 14% and the “Population Mitotic Cells (%)” value [8] was 18%. For the same molecule, the “Population Normal (%)” value [8] was 89%, the “Population Pyknosed Nuclei (%)” value [8] was 22% and the “Population Tubulin-Different-Phenotype (%)” value [8] was 21%. The “Total Cell Count” value [8] was 135, the “Population Apoptotic (%)” value [9] was 67% and the “Population Fragmented Nuclei (%)” value [9] was 24%. The “Population Healthy Nuclei (%)” value [9] was 46%, the “Population Hoechst High Intensity Objects (%)” value [9] was 10% and the “Population Membrane Permeable-Phenotype (%)” value [9] was 7%. For the same molecule, the “Population Mitochondria Different-Phenotype (%)” value [9] was 18%, the “Population Mitotic Cells (%)” value [9] was 32% and the “Population Normal (%)” value [9] was 89%. For the same molecule, the “Population Pyknosed Nuclei (%)” value [9] was 29%, the “Population Tubulin-Different-Phenotype (%)” value [9] was 10% and the “Total Cell Count” value [9] was 285. The “Population Apoptotic (%)” value [10] was 77%, the “Population Fragmented Nuclei (%)” value [10] was 28% and the “Population Healthy Nuclei (%)” value [10] was 51%. For the same molecule, the “Population Hoechst High Intensity Objects (%)” value [10] was 5%, the “Population Membrane Permeable-Phenotype (%)” value [10] was 19% and the “Population Mitochondria Different-Phenotype (%)” value [10] was 43%. For the same molecule, the “Population Mitotic Cells (%)” value [10] was 22%, the “Population Normal (%)” value [10] was 94% and the “Population Pyknosed Nuclei (%)” value [10] was 20%. The “Population Tubulin-Different-Phenotype (%)” value [10] was 36%, the “Total Cell Count” value [10] was 117 and the “Population Apoptotic (%)” value [11] was 74%. For the same molecule, the “Population Fragmented Nuclei (%)” value [11] was 26%, the “Population Healthy Nuclei (%)” value [11] was 32% and the “Population Hoechst High Intensity Objects (%)” value [11] was 9%. For the same molecule, the “Population Membrane Permeable-Phenotype (%)” value [11] was 23%, the “Population Mitochondria Different-Phenotype (%)” value [11] was 38% and the “Population Mitotic Cells (%)” value [11] was 25%. For the same molecule, the “Population Normal (%)” value [11] was 90%, the “Population Pyknosed Nuclei (%)” value [11] was 40% and the “Population Tubulin-Different-Phenotype (%)” value [11] was 11%. The “Total Cell Count” value [11] was 246, the “Population Apoptotic (%)” value [12] was 81% and the “Population Fragmented Nuclei (%)” value [12] was 34%. The “Population Healthy Nuclei (%)” value [12] was 35%, the “Population Hoechst High Intensity Objects (%)” value [12] was 8% and the “Population Membrane Permeable-Phenotype (%)” value [12] was 57%. For the same molecule, the “Population Mitochondria Different-Phenotype (%)” value [12] was 51%, the “Population Mitotic Cells (%)” value [12] was 18% and the “Population Normal (%)” value [12] was 91%. For the same molecule, the “Population Pyknosed Nuclei (%)” value [12] was 29%, the “Population Tubulin-Different-Phenotype (%)” value [12] was 57% and the “Total Cell Count” value [12] was 139.

With `O=C(NCCN1CCOCC1)c1ccc2c(c1)C(=O)c1ccc(Nc3ccc(F)c(NC(=O)c4ccccc4)c3)cc1CC2` [FS-694] the “Population Apoptotic (%)” value [3] was 75% and 25%, the “Population Healthy Nuclei (%)” value [3] was 83% and 54% and the “Population Membrane Permeable-Phenotype (%)” value [3] was 67% and 52%. The “Population Mitochondria Different-Phenotype (%)” value [3] was 18% and 50%, the “Population Mitotic Cells (%)” value [3] was 25% and 74% and the “Population Normal (%)” value [3] was 95% and 53%. The “Population Pyknosed Nuclei (%)” value [3] was 8% and 13%, the “Population Tubulin-Different-Phenotype (%)” value [3] was 48% and 88% and the “Total Cell Count” value [3] was 178 and 187. For the same molecule, the “Population Fragmented Nuclei (%)” value [4] was 40% and 27%, the “Population Healthy Nuclei (%)” value [4] was 47% and 65% and the “Population Membrane Permeable-Phenotype (%)” value [4] was 53% and 54%. The “Population Mitotic Cells (%)” value [4] was 60% and 90%, the “Population Normal (%)” value [4] was 47% and 90% and the “Population Pyknosed Nuclei (%)” value [4] was 11% and 7%. The “Total Cell Count” value [4] was 150 and 127, the “Population Apoptotic (%)” value [7] was 37% and 42% and the “Population Healthy Nuclei (%)” value [7] was 48% and 84%. The “Population Membrane Permeable-Phenotype (%)” value [7] was 54% and 41%, the “Population Mitotic Cells (%)” value [7] was 62% and 57% and the “Population Normal (%)” value [7] was 55% and 95%. The “Population Pyknosed Nuclei (%)” value [7] was 23% and 8%, the “Total Cell Count” value [7] was 224 and 170 and the “Population Apoptotic (%)” value [8] was 50%. The “Population Fragmented Nuclei (%)” value [8] was 45% and 17%, the “Population Healthy Nuclei (%)” value [8] was 39% and 76% and the “Population Membrane Permeable-Phenotype (%)” value [8] was 62% and 37%. The “Population Mitotic Cells (%)” value [8] was 50%, the “Population Normal (%)” value [8] was 47% and 91% and the “Population Pyknosed Nuclei (%)” value [8] was 14% and 5%. For the same molecule, the “Total Cell Count” value [8] was 160 and 131.
